Blank lines part the entries; values can stand above or below the compound they belong to. Calls of active or inactive are those of the source. The rule behind the calls is not given here.
Columns and labels:
[1] = molecular target: Growth hormone secretagogue receptor type 1 (Homo sapiens) (UniProt Q92847); experiment: Agonist activity at human ghrelin receptor ([…]) assessed as myo-[2-3H]inositol phosphate accumulation in presence of 10 uM Zn2+ measured after 75 mins by scintillation proximity assay; type: functional
Growth hormone secretagogue receptor type 1 (Homo sapiens), sequence (Q92847 whole entry): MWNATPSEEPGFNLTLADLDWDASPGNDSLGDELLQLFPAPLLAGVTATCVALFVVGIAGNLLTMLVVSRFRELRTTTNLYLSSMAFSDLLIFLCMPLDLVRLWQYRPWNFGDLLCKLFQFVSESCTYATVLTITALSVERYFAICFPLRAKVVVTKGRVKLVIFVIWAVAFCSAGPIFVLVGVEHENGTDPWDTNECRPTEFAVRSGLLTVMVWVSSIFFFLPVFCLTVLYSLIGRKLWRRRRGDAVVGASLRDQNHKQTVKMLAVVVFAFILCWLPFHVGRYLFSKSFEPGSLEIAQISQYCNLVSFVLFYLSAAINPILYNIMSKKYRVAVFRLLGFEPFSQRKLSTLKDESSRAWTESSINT

[2] = molecular target: T1, G-protein coupled receptor 39 (Homo sapiens, UniProt O43194); experiment: (§1) Agonist activity at human GPR39 expressed in HEK293 cells co-expressing Galphaq assessed as myo-[2-3H]inositol phosphate accumulation measured after 75 mins by scintillation proximity assay; type: functional, cell-based
T1 sequence (O43194 whole entry): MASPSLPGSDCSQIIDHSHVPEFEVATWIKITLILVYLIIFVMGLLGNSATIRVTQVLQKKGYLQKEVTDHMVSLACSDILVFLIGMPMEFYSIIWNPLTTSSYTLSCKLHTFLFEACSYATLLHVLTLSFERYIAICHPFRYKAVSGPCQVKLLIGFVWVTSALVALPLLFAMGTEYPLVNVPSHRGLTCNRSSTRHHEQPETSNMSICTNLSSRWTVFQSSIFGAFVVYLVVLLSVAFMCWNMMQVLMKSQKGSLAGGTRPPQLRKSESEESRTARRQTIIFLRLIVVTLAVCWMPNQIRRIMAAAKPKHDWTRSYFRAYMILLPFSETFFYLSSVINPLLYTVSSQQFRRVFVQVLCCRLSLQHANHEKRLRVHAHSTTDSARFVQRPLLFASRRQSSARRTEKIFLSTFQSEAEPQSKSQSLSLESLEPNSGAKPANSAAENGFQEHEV

[3] = molecular target: Neuromedin-U receptor 2 (Homo sapiens) (UniProt Q9GZQ4); experiment: Agonist activity at human NMU2 receptor assessed as myo-[2-3H]inositol phosphate accumulation measured after 75 mins by scintillation proximity assay; type: functional
Neuromedin-U receptor 2 (Homo sapiens), sequence (Q9GZQ4 whole entry): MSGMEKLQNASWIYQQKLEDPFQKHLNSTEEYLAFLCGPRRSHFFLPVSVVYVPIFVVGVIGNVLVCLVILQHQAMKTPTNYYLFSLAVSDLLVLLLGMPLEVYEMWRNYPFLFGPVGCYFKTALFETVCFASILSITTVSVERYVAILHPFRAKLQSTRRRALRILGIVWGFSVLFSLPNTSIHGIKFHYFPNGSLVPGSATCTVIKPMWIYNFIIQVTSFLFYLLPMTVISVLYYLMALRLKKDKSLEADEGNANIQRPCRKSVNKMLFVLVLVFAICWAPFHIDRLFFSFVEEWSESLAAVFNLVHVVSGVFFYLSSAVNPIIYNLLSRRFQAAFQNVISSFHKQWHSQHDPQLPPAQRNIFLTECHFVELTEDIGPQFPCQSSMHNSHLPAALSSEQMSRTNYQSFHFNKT

[4] = molecular target: C-C chemokine receptor type 5 (Macaca mulatta) (UniProt P61813); experiment: Agonist activity at full length monkey CCR5 assessed as myo-[2-3H]inositol phosphate accumulation in presence of 10 uM Zn2+ measured after 75 mins by scintillation proximity assay; type: functional
[5] = molecular target: Motilin receptor (Homo sapiens) (UniProt O43193); experiment: Agonist activity at human motilin receptor (412 residues) assessed as myo-[2-3H]inositol phosphate accumulation in presence of 10 uM Zn2+ measured after 75 mins by scintillation proximity assay; type: functional
Motilin receptor (Homo sapiens), sequence (O43193 whole entry): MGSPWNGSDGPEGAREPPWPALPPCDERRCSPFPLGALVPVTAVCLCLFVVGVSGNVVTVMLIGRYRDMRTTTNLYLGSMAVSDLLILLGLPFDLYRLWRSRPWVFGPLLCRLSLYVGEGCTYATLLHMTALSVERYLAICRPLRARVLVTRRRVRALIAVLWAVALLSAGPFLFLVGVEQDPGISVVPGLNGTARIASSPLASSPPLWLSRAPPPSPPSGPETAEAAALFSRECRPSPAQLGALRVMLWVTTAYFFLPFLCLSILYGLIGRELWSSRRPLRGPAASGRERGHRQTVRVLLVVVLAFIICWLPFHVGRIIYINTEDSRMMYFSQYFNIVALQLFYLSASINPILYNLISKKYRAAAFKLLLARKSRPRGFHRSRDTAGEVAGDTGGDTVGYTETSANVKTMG

[6] = molecular target: T2, G-protein coupled receptor 39 (Mus musculus) (UniProt Q5U431); experiment: Agonist activity at GPR39 in primary gastric mucosal cells isolated from C57BL/6 mouse assessed as inhibition of basal ghrelin secretion at 1 uM in presence of 10 uM of Zn2+ measured after 4 hrs by ELISA relative to basal level
T2 sequence (whole entry): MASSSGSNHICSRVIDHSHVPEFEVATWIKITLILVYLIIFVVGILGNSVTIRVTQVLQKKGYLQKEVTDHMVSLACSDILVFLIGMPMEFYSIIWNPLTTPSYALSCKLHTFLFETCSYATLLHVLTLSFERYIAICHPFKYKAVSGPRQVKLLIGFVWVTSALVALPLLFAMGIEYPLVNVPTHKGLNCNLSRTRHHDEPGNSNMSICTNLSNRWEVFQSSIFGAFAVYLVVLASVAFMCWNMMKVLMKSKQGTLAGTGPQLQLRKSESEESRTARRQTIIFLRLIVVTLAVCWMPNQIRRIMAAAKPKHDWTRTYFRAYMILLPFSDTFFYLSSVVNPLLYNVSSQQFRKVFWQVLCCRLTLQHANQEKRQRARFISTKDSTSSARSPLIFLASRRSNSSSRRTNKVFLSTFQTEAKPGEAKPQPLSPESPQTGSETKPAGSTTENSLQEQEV

[7] = molecular target: Motilin receptor (Homo sapiens) (UniProt O43193); experiment: Agonist activity at human motilin receptor (412 residues) assessed as myo-[2-3H]inositol phosphate accumulation measured after 75 mins by scintillation proximity assay; type: functional
[8] = Increase in CGRP-induced somatostatin release in primary gastric mucosal cells isolated from GPR39 deficient C57BL/6 mouse at 1 uM in presence of 10 uM of Zn2+ measured after 4 hrs by radioimmunoassay relative to control; type: functional, Primary gastric mucosal cell; details: in the assay text read “C57BL/6 mouse” for “GPR39 deficient C57BL/6 mouse”
[9] = molecular target: Neuromedin-U receptor 2 (Homo sapiens) (UniProt Q9GZQ4); experiment: Agonist activity at human NMU2 receptor assessed as myo-[2-3H]inositol phosphate accumulation in presence of 10 uM Zn2+ measured after 75 mins by scintillation proximity assay; type: functional
[10] = molecular target: T3, G-protein coupled receptor 39 (Homo sapiens) (UniProt O43194); experiment: (§2) Agonist activity at GPR39 (unknown origin) expressed in COS7 cells co-expressing Galphas assessed as increase in intracellular cAMP level in presence of 3 uM Zn2+ measured after 30 mins by chemiluminescence assay; type: functional, cell-based
T3 sequence (whole entry): T1 sequence (O43194 whole entry)

[11] = molecular target: T1, G-protein coupled receptor 39; experiment: as §2; type: functional, cell-based
[12] = molecular target: T4, G-protein coupled receptor 39 (Mus musculus, UniProt Q5U431); experiment: Agonist activity at mouse GPR39 expressed in HEK293 cells co-expressing Galphaq assessed as myo-[2-3H]inositol phosphate accumulation in presence of 10 uM Zn2+ measured after 75 mins by scintillation proximity assay; type: functional, cell-based
T4 sequence (Q5U431 whole entry): T2 sequence (whole entry)

[13] = molecular target: T5, C-C chemokine receptor type 1 (Homo sapiens) (UniProt P32246); experiment: Agonist activity at full length human CCR1 assessed as myo-[2-3H]inositol phosphate accumulation measured after 75 mins by scintillation proximity assay; type: functional
T5 sequence (whole entry): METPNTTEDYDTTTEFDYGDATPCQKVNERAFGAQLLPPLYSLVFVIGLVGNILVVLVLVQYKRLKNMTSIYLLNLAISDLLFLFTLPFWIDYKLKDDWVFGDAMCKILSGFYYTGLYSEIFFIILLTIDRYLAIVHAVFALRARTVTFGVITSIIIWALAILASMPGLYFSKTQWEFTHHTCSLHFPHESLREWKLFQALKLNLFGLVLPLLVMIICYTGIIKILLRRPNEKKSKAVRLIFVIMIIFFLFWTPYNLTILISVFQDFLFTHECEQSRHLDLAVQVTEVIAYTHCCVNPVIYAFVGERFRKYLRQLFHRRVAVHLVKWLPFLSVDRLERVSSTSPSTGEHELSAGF

[14] = molecular target: T5, C-C chemokine receptor type 1 (Homo sapiens); experiment: Agonist activity at full length human CCR1 assessed as myo-[2-3H]inositol phosphate accumulation in presence of 10 uM Zn2+ measured after 75 mins by scintillation proximity assay; type: functional
[15] = molecular target: T3, G-protein coupled receptor 39 (Homo sapiens); experiment: Agonist activity at GPR39 (unknown origin) expressed in COS7 cells co-expressing Galphas assessed as increase in intracellular cAMP level measured after 30 mins by chemiluminescence assay; type: functional, cell-based
[16] = molecular target: T2, G-protein coupled receptor 39 (Mus musculus); experiment: Agonist activity at GPR39 in primary gastric mucosal cells isolated from C57BL/6 mouse assessed as inhibition of isoproterenol-induced ghrelin secretion at 1 uM in presence of 10 uM of Zn2+ and somatostatin receptor antagonist BIM-23627 measured after 4 hrs by ELISA
Procedure, shortened: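 Primary gastric mucosal cell cultures from mice, incubated the day after preparation with ligands at 1 μM with 10 μM Zn2+ (with or without a somatostatin receptor antagonist) in triplicate for 4 h. Acyl-ghrelin in supernatant measured by ELISA, expressed as percent of medium-alone cells; n=5–7; unpaired t-test with Welch's correction versus vehicle.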

[17] = molecular target: T1, G-protein coupled receptor 39; experiment: (§3) Agonist activity at human GPR39 expressed in HEK293 cells co-expressing Galphaq assessed as myo-[2-3H]inositol phosphate accumulation in presence of 10 uM Zn2+ measured after 75 mins by scintillation proximity assay; type: functional, cell-based
[18] = molecular target: C-C chemokine receptor type 5 (Macaca mulatta) (UniProt P61813); experiment: Agonist activity at full length rhesus monkey CCR5 assessed as myo-[2-3H]inositol phosphate accumulation measured after 75 mins by scintillation proximity assay; type: functional
[19] = molecular target: T2, G-protein coupled receptor 39 (Mus musculus); experiment: Agonist activity at GPR39 in primary gastric mucosal cells isolated from C57BL/6 mouse assessed as myo-[2-3H]inositol phosphate accumulation in presence of 10 uM Zn2+ measured after 75 mins by scintillation proximity assay; type: functional
Procedure, shortened: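 Primary murine gastric mucosal cell cultures stimulated with ligand plus 10 μM Zn2+; inositol phosphate turnover read out as for the transfected-cell IP accumulation assay.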

[20] = test system: Primary gastric mucosal cell; experiment: Induction of CGRP-induced somatostatin release in primary gastric mucosal cells isolated from GPR39 deficient C57BL/6 mouse at 1 uM in presence of 10 uM of Zn2+ measured after 4 hrs by radioimmunoassay; type: functional, cell-based
Procedure, shortened: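 Primary gastric mucosal cells from GPR39-KO mice, day after preparation, exposed to ligands (1 μM, 10 μM Zn2+) in triplicate for 4 h; supernatant somatostatin measured by in-house RIA and expressed as percent of medium-alone secretion; 10 nM CGRP used as a comparator stimulus; n=2.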

[21] = molecular target: Growth hormone secretagogue receptor type 1 (Homo sapiens) (UniProt Q92847); experiment: Agonist activity at human ghrelin receptor ([…]) assessed as myo-[2-3H]inositol phosphate accumulation measured after 75 mins by scintillation proximity assay; type: functional
[22] = molecular target: T3, G-protein coupled receptor 39 (Homo sapiens); experiment: as §1; type: functional, cell-based
[23] = molecular target: T3, G-protein coupled receptor 39 (Homo sapiens); experiment: Agonist activity at human GPR39 expressed in HEK293 cells co-expressing Galphaq assessed as myo-[2-3H]inositol phosphate accumulation in presence of 100 nM Zn2+ measured after 75 mins by scintillation proximity assay; type: functional, cell-based
[24] = molecular target: T3, G-protein coupled receptor 39 (Homo sapiens); experiment: Agonist activity at human GPR39 expressed in HEK293 cells co-expressing Galphaq assessed as myo-[2-3H]inositol phosphate accumulation in presence of 1 uM Zn2+ measured after 75 mins by scintillation proximity assay; type: functional, cell-based
[25] = molecular target: T3, G-protein coupled receptor 39 (Homo sapiens); experiment: Agonist activity at human GPR39 expressed in HEK293 cells co-expressing Galphaq assessed as myo-[2-3H]inositol phosphate accumulation in presence of 10 uM Zn2+ measured after 75 mins by scintillation proximity assay relative to zinc; type: functional, cell-based
[26] = molecular target: T3, G-protein coupled receptor 39 (Homo sapiens); experiment: as §3; type: functional, cell-based

Activity [1]: inactive | EC50 [2]: 30 nM | Activity [3]: inactive | Activity [4]: inactive | Activity [5]: inactive | inhibition [6]: 61% | Activity [7]: inactive | Activity [9]: inactive | Activity [10]: Dose-dependent effect | EC50 [11]: 12 nM | EC50 [12]: 2.6 nM | Activity [13]: inactive | Activity [14]: inactive | Activity [15]: inactive | inhibition [16]: inactive | EC50 [17]: 1.5 nM | Activity [18]: inactive | Activity [19]: Dose-dependent effect | Activity [21]: inactive
Compound: Cc1nn(-c2ncnc3nc[nH]c23)c2c1C(OCc1cc(F)cc3c1OCOC3)CC(=O)N2 (centres undefined)
Activity [8]: 82% | Activity [20]: inactive

Activity [22]: inactive | Activity [23]: inactive | Activity [24]: Dose-dependent effect | EC50 [17]: 200 nM | fold change (FC) [25]: 2
Compound: O=C1/C(=C/NCCCO)C(c2ccccc2)=NN1c1nc2ccccc2s1

EC50 [2]: 3000 nM | Activity [26]: Active | fold change (FC) [25]: 2
Compound: Cc1cc(C)nc(-n2nc(C)c3c2NC(=O)CC3c2ccc(COc3cccc(Cl)c3)cc2)n1 (centres undefined)

From ChEMBL document CHEMBL3994609, “Model-Based Discovery of Synthetic Agonists for the Zn2+-Sensing G-Protein-Coupled Receptor 39 (GPR39) Reveals Novel Biological Functions” (J Med Chem, 2017)
